Consider 18 molecules from ChEMBL document CHEMBL4038349, “Synthesis and Evaluation of Asymmetric Acyclic Nucleoside Bisphosphonates as Inhibitors of Plasmodium falciparum and Human Hypoxanthine-Guanine-(Xanthine) Phosphoribosyltransferase” (J Med Chem, 2017).

Structures are written as SMILES. Calls of active or inactive are those of the source. The calls are words filed in the database; no cut-off is given here.

In data set [1] the target is T1, Hypoxanthine-guanine phosphoribosyltransferase (Homo sapiens, UniProt P00492).
T1 sequence (P00492 whole entry): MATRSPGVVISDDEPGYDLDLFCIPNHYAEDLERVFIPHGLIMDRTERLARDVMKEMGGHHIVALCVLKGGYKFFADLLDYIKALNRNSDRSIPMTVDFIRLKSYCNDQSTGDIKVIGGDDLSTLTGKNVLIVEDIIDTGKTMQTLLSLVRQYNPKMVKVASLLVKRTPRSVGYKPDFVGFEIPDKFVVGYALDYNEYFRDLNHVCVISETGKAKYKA
Put plainly: Inhibition of human HGPRT using PRib-PP as the substrate by spectrophotometric method. Summed up:
(§1)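 Enzyme assays in 0.1 M Tris-HCl, 10 mM MgCl2, pH 7.4. Guanine fixed at 49 µM as non-variable substrate; PRib-PP varied 20-1400 µM at fixed inhibitor concentration; Hanes' plots. Ki from Km(app) = Km[1+[I]/Ki], assuming competitive inhibition; for Ki <2 µM, Km(app) measured at three inhibitor concentrations.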

Data set [2] in a line: Inhibition of Plasmodium falciparum HGPRT using PRib-PP as the substrate by spectrophotometric method. Summed up:
as §1

Data set [3] relates to Plasmodium falciparum. Put plainly: Inhibition of Plasmodium falciparum HGPRT using PRib-PP as the substrate at 33 uM by spectrophotometric method.
The subject of data set [4] is Plasmodium falciparum. In words: Inhibition of Plasmodium falciparum HGPRT using PRib-PP as the substrate at 50 uM by spectrophotometric method.
Data set [5] in a line: Cytotoxicity against human A549 cells after 4 days by Coulter counting method. The format is cell-based. The method, boiled down: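 Human lung carcinoma A549 cells seeded at 7500 cells/well, compounds added next day in serial dilutions; 4 days at 37°C, then cells trypsinized and counted. CC50 = concentration giving 50% inhibition of proliferation versus no-compound control, derived by extrapolation assuming semi-log dose-response.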

For data set [6], the system named is Plasmodium falciparum. In words: Antimalarial activity against chloroquine and pyrimethamine-resistant Plasmodium falciparum W2 infected in type O+ human RBC assessed as reduction in [3H]hypoxanthine incorporation preincubated for 48 hrs followed by [3H]hypoxanthine addition measured after 96 hrs. The class given is functional. The method, boiled down:
(§2)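 Ring-stage synchronized cultures (>90% early trophozoite, D-sorbitol) at 0.5% parasitemia, 2% hematocrit in hypoxanthine-free RPMI-1640-LPLF with 10% human plasma, 37°C under 5% O2/5% CO2/90% N2. Ten 2-fold serial dilutions of prodrug for 96 h. [3H]-hypoxanthine (0.2 μCi/well) added at ~48 h. IC50 from non-linear regression of incorporation versus log concentration. Mean (±SD) of at least two independent experiments.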

The nature of data set [7]: Selectivity index, ratio of CC50 for human A549 cells to IC50 for Plasmodium falciparum D6. The class given is toxicity. The conditions noted are these: read-out: Ratio CC50/IC50. Summed up:
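Ratio CC50/IC50. CC50: A549 cells, 4-day proliferation, Coulter counting. IC50: Pf D6 ring-stage cultures, 0.5% parasitemia, 2% hematocrit, hypoxanthine-free medium, ten 2-fold dilutions of phosphoramidate prodrugs for 96 h; [3H]-hypoxanthine added at ~48 h; IC50 by non-linear regression; at least two independent experiments, mean ±SD.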

In data set [8] the test system is Plasmodium falciparum. In words: Antimalarial activity against Plasmodium falciparum D6 infected in type O+ human RBC assessed as reduction in [3H]hypoxanthine incorporation preincubated for 48 hrs followed by [3H]hypoxanthine addition measured after 96 hrs. The class given is functional. Summed up: as §2

`Nc1nc2c(nc(Br)n2CC(COCCP(=O)(O)O)OCCP(=O)(O)O)c(=O)[nH]1` (stereo not given): the inhibition constant Ki is 0.4 µM in data set [1] and 0.9 µM in data set [2].

`O=c1[nH]cnc2c1ncn2CC(COCCP(=O)(O)O)OCCP(=O)(O)O` (stereo not given): the inhibition result in data set [3] is “inactive”. In data set [1], this molecule yielded a Ki of 0.7 µM.

In turn, `O=c1[nH]cnc2c1ncn2CC(COCP(=O)(O)O)COCP(=O)(O)O` returned a Ki in data set [2] of 5 µM.

For `O=c1[nH]cnc2c1nc(Br)n2CC(COCCP(=O)(O)O)COCP(=O)(O)O` (stereo not given), the inhibition result in data set [4] was “inactive”. Moreover, in data set [1], the inhibition constant (Ki) was 2.5 µM.

For the molecule `CCOC(=O)[C@H](Cc1ccccc1)NP(=O)(CCOCC(COCP(=O)(N[C@@H](Cc1ccccc1)C(=O)OCC)N[C@@H](Cc1ccccc1)C(=O)OCC)Cn1c(Br)nc2c(=O)[nH]cnc21)N[C@@H](Cc1ccccc1)C(=O)OCC` (stereo not given in full), the CC50 at 96 h in data set [5] came to 36 µM.

Consider `CCOC(=O)[C@H](Cc1ccccc1)NP(=O)(CCOCC(COCP(=O)(N[C@@H](Cc1ccccc1)C(=O)OCC)N[C@@H](Cc1ccccc1)C(=O)OCC)Cn1cnc2c(=O)[nH]c(N)nc21)N[C@@H](Cc1ccccc1)C(=O)OCC` (stereo not given in full), for which the figures for the IC50 in data set [6] and in data set [8] were 7.4 µM and 5.7 µM, respectively. The molecule also showed a CC50 at 96 h in data set [5] of 212 µM. Also, the selectivity ratio in data set [7] stood at 37.

The molecule `CCOC(=O)[C@H](Cc1ccccc1)NP(=O)(CCOCC(Cn1c(Br)nc2c(=O)[nH]c(N)nc21)OCCP(=O)(N[C@@H](Cc1ccccc1)C(=O)OCC)N[C@@H](Cc1ccccc1)C(=O)OCC)N[C@@H](Cc1ccccc1)C(=O)OCC` (stereo not given in full) gave a 50% cytotoxic concentration (CC50) at 96 h in data set [5] of 188 µM.

On to `CCOC(=O)[C@H](Cc1ccccc1)NP(=O)(CCOCC(Cn1cnc2c(=O)[nH]cnc21)OCCP(=O)(N[C@@H](Cc1ccccc1)C(=O)OCC)N[C@@H](Cc1ccccc1)C(=O)OCC)N[C@@H](Cc1ccccc1)C(=O)OCC` (stereo not given in full), for which the half-inhibitory concentration (IC50) in data set [6] was 1.9 µM; in data set [8], 3.6 µM. Further, the selectivity ratio in data set [7] came to 25.

As for `CCOC(=O)[C@H](Cc1ccccc1)NP(=O)(CCOCC(COCP(=O)(N[C@@H](Cc1ccccc1)C(=O)OCC)N[C@@H](Cc1ccccc1)C(=O)OCC)Cn1c(Br)nc2c(=O)[nH]c(N)nc21)N[C@@H](Cc1ccccc1)C(=O)OCC` (stereo not given in full), the concentration for half-maximal inhibition (IC50) in data set [6] came out at 8.3 µM; in data set [8] it was 5.6 µM. The molecule also came in with a CC50 at 96 h in data set [5] of 151 µM. For the same molecule, the selectivity ratio in data set [7] came to 27.

Turning to `Nc1nc2c(nc(Br)n2CC(COCCP(=O)(O)O)COCP(=O)(O)O)c(=O)[nH]1` (stereo not given), the Ki in data set [1] was found to be 0.1 µM; in data set [2] it was 2 µM.

As for `O=c1[nH]cnc2c1ccn2CC(COCCP(=O)(O)O)COCP(=O)(O)O` (stereo not given), the results for the inhibition constant Ki in data set [1] and in data set [2] were 4.6 µM and 6 µM, respectively.

For the molecule `CCOC(=O)[C@H](Cc1ccccc1)NP(=O)(CCOCC(COCP(=O)(N[C@@H](Cc1ccccc1)C(=O)OCC)N[C@@H](Cc1ccccc1)C(=O)OCC)Cn1ccc2c(=O)[nH]cnc21)N[C@@H](Cc1ccccc1)C(=O)OCC` (stereo not given in full), the midpoint of cytotoxicity in data set [5], the CC50 at 96 h, lay at 20 µM.

On to `Nc1nc2c(ccn2CC(COCCP(=O)(O)O)COCP(=O)(O)O)c(=O)[nH]1` (stereo not given), for which the inhibition constant (Ki) was 0.1 µM in data set [1] and 4 µM in data set [2].

Turning to `O=c1[nH]cnc2c1ncn2CC(COCCP(=O)(O)O)COCP(=O)(O)O` (stereo not given), the inhibitory constant (Ki) in data set [1] turned out to be 1.8 µM; in data set [2] it was 3 µM.

Regarding `CCOC(=O)[C@H](Cc1ccccc1)NP(=O)(CCOCC(COCP(=O)(N[C@@H](Cc1ccccc1)C(=O)OCC)N[C@@H](Cc1ccccc1)C(=O)OCC)Cn1cnc2c(=O)[nH]cnc21)N[C@@H](Cc1ccccc1)C(=O)OCC` (stereo not given in full), the IC50 worked out at 3.2 µM in data set [6] and 1.4 µM in data set [8]. In data set [5], this molecule had a CC50 at 96 h of 82 µM. In data set [7], the selectivity ratio amounted to 59.

Take `CCOC(=O)[C@H](Cc1ccccc1)NP(=O)(CCOCC(COCP(=O)(N[C@@H](Cc1ccccc1)C(=O)OCC)N[C@@H](Cc1ccccc1)C(=O)OCC)Cn1ccc2c(=O)[nH]c(N)nc21)N[C@@H](Cc1ccccc1)C(=O)OCC` (stereo not given in full): the IC50 in data set [6] came to 6.5 µM; in data set [8] it was 1.8 µM. Besides, the midpoint of cytotoxicity in data set [5], the CC50 at 96 h, lay at 106 µM. For the same molecule, the selectivity ratio in data set [7] was 59.

In data set [2], `Nc1nc2c(ncn2CC(COCCP(=O)(O)O)OCCP(=O)(O)O)c(=O)[nH]1` (stereo not given) came in with a Ki of 0.5 µM.

Turning to `Nc1nc2c(ncn2CC(COCCP(=O)(O)O)COCP(=O)(O)O)c(=O)[nH]1` (stereo not given), the Ki is 0.006 µM in data set [1] and 0.07 µM in data set [2].

The term Ki denotes a measure of affinity in units of concentration, obtained from inhibition or displacement. High values mean a looser hold on the target, low ones a stronger hold on the target. In general, CC50 refers to the concentration giving 50% cytotoxicity. By IC50 is commonly meant the concentration at which inhibition is half-maximal.
